These results are taken from ChEMBL document CHEMBL4406900, “Synthesis and antidepressant-like activity of novel alkoxy-piperidine derivatives targeting SSRI/5-HT1A/5-HT7” (Bioorg Med Chem Lett, 2019).

For data set [1], the target named is T1, 5-hydroxytryptamine receptor 1A (Homo sapiens) (UniProt P08908).
T1 sequence (whole entry): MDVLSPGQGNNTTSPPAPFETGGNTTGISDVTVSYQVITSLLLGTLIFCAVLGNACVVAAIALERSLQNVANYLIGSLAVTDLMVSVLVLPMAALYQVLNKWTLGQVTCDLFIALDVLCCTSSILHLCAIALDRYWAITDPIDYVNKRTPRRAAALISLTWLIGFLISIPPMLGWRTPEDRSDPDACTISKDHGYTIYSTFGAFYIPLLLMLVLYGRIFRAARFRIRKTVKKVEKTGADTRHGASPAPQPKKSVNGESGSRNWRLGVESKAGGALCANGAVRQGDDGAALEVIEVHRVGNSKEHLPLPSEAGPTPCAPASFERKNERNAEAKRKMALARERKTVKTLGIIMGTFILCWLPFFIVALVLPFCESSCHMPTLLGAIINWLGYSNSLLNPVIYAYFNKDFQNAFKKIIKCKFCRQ
As to the kind of experiment: Displacement of [3H]-8-OH-DPAT from 5HT1A receptor (unknown origin) expressed in HEK293 cells membranes at 1 uM incubated for 60 mins by scintillation counting method relative to control. It is filed as cell membranes.

Data set [2] deals with T2, 5-hydroxytryptamine receptor 7 (Homo sapiens, UniProt P34969). Put plainly: Displacement of [3H]-LSD from 5HT7 receptor (unknown origin) expressed in CHO cell membranes at 1 uM incubated for 120 mins by scintillation counting method relative to control. The procedure, abridged: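 Single-concentration radioligand displacement on receptor-expressing cell membrane homogenates: [3H]-8-OH-DPAT with HEK-293 membranes for 5-HT1A, [3H]-LSD with CHO membranes for 5-HT7. Values are given as inhibition ratio (%).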

The target in data set [3] is Sodium-dependent serotonin transporter (Rattus norvegicus) (UniProt P31652). Put plainly: Inhibition of rat synaptosomes 5HT transporter assessed as reduction in [3H]serotonin reuptake at 1 uM incubated for 15 mins by scintillation counting method relative to control. It is filed as subcellular. In a few lines: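 Rat brain synaptosomes; inhibition of [3H]-5-HT incorporation through the serotonin uptake transporter at a single concentration, expressed as inhibition ratio (%).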

Data set [4] in a line: Clearance in human liver microsomes at 1 uM in presence of NADPH generating system measured for 10 to 90 mins by LC-MS/MS analysis. To be noted: read-out: CLH. It is filed as ADME, Microsome. The procedure, abridged:
(§1)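 Metabolic stability in rat or human liver microsomes, reported as t1/2 (min) and intrinsic clearance CL (µL/min/mg).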
On the technique in general: Liver microsomes are vesicles of endoplasmic reticulum, rich in cytochrome P450 enzymes.

For data set [5], the system named is Mus musculus. Put plainly: Antidepressant activity in mouse assessed as decrease in immobility time at 40 mg/kg, po administrated for daily for 7 days measured 1 hr post last dose by forced swim test relative to control. The arrangement: scale not given: the % may be the effect or the level left. It is filed as functional. The procedure, abridged: (§2)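 Male mice, repeated oral dosing at 10, 20 or 40 mg/kg/day for 7 days. Immobility time was scored in the forced swim test. n = 10 per group, mean ± SEM, compared with a vehicle group (*P < 0.05, **P < 0.01).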

The subject of data set [6] is Mus musculus. As to the kind of experiment: Antidepressant activity in mouse assessed as decrease in immobility time at […], po administrated for daily for 7 days measured 1 hr post last dose by tail suspension test relative to control. It is filed as functional. The arrangement: scale not given: the % may be the effect or the level left.
Data set [7] concerns Mus musculus. Put plainly: Antidepressant activity in mouse assessed as decrease in immobility time at 20 mg/kg, po administrated for daily for 7 days measured 1 hr post last dose by tail suspension test relative to control. It is filed as functional. The arrangement: scale not given: the % may be the effect or the level left. In a few lines:
(§3)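 Tail suspension test in male mice after 7 days of repeated PO dosing at 10, 20 or 40 mg/kg/day. Immobility time was recorded with n = 10 per group, given as mean ± SEM and tested against vehicle (*P < 0.05, **P < 0.01).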

Data set [8] concerns Mus musculus. As to the kind of experiment: Antidepressant activity in mouse assessed as decrease in immobility time at 10 mg/kg, po administrated for daily for 7 days measured 1 hr post last dose by forced swim test relative to control. It is filed as functional. Set-up: scale not given: the % may be the effect or the level left. The procedure, abridged:
as §2

In data set [9] the test system is Mus musculus. Put plainly: Antidepressant activity in mouse assessed as decrease in immobility time at 10 mg/kg, po administrated for daily for 7 days measured 1 hr post last dose by tail suspension test relative to control. The arrangement: scale not given: the % may be the effect or the level left. It is filed as functional. The procedure, abridged:
as §3

Data set [10] addresses T3, 5-hydroxytryptamine receptor 1A (Homo sapiens, UniProt P08908).
T3 sequence (P08908 whole entry): T1 sequence (whole entry)
Put plainly: Displacement of [3H]-8-OH-DPAT from 5HT1A receptor (unknown origin) expressed in HEK293 cells membranes incubated for 60 mins by scintillation counting method. It is filed as cell membranes.

Data set [11] concerns Mus musculus. As to the kind of experiment: Antidepressant activity in mouse assessed as decrease in immobility time at 20 mg/kg, po administrated for daily for 7 days measured 1 hr post last dose by forced swim test relative to control. It is filed as functional. Set-up: scale not given: the % may be the effect or the level left. In a few lines:
as §2

The target of data set [12] is Sodium-dependent serotonin transporter (Rattus norvegicus, UniProt P31652). As to the kind of experiment: Inhibition of rat synaptosomes 5HT transporter assessed as reduction in [3H]serotonin reuptake incubated for 15 mins by scintillation counting method. It is filed as subcellular. The procedure, abridged:
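Serotonin uptake transporter assay: inhibition of [3H]-5-HT incorporation into rat brain synaptosomes. IC50 was derived from 8 concentrations, each in duplicate.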

Data set [13] addresses T2, 5-hydroxytryptamine receptor 7. As to the kind of experiment: Displacement of [3H]-LSD from 5HT7 receptor (unknown origin) expressed in CHO cell membranes incubated for 120 mins by scintillation counting method. The procedure, abridged:
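For 5-HT7, [3H]-LSD displacement binding was run on CHO cell membrane homogenates. Ki came from 8 concentrations, each tested in duplicate.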
In general terms: In a radioligand displacement assay an active substance lowers the binding of a labelled ligand.

A short description of data set [14]: Half life in human liver microsomes at 1 uM in presence of NADPH generating system measured for 10 to 90 mins by LC-MS/MS analysis. It is filed as ADME, Microsome. The procedure, abridged:
as §1

Data set [15] is described as follows: Clearance in rat liver microsomes at 1 uM in presence of NADPH generating system measured for 10 to 90 mins by LC-MS/MS analysis. It is filed as ADME, Microsome. To be noted: read-out: CLH. In a few lines: as §1
Data set [16] is described as follows: Half life in rat liver microsomes at 1 uM in presence of NADPH generating system measured for 10 to 90 mins by LC-MS/MS analysis. It is filed as ADME, Microsome. The procedure, abridged:
as §1

Molecules are shown by their SMILES.

What is called inhibition is the change of the read-out against control, counted positive when it falls. The term Ki denotes a measure of affinity in units of concentration, obtained from inhibition or displacement. In general, IC50 refers to the point on the concentration scale where inhibition reaches its midpoint. For orientation: half-life means the time needed for the level to fall by half in the phase considered.

Chain of Sodium-dependent serotonin transporter (Rattus norvegicus) (P31652 whole entry): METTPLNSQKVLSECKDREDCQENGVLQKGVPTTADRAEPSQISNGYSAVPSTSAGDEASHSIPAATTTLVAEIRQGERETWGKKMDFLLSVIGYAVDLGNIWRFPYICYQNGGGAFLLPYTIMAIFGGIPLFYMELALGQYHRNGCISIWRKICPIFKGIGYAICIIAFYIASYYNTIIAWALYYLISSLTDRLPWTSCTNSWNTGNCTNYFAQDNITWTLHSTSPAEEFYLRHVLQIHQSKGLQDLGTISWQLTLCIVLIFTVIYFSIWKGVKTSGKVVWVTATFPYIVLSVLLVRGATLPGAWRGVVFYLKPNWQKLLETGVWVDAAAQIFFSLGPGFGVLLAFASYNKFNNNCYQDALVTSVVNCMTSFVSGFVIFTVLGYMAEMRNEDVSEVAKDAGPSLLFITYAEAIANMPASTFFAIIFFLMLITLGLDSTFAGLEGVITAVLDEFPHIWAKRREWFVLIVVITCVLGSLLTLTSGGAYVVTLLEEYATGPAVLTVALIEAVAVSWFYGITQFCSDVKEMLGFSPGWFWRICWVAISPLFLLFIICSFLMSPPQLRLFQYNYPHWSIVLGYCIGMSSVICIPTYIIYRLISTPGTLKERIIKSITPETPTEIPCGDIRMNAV
T2 sequence (P34969 whole entry): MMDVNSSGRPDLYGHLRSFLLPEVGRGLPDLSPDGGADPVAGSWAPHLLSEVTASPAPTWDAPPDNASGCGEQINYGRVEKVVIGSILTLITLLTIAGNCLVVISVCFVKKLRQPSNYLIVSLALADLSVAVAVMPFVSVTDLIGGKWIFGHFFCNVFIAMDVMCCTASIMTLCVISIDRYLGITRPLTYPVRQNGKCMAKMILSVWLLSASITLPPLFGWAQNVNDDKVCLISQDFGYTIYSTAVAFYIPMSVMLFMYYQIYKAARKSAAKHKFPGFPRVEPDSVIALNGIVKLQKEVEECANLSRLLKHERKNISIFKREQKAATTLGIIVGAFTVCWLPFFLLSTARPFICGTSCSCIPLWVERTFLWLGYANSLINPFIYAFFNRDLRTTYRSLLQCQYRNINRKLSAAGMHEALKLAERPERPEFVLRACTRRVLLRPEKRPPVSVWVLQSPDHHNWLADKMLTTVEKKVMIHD
Chain of Sodium-dependent serotonin transporter (P31652 whole entry): as the sequence (P31652 whole entry) above

Regarding `Fc1ccc(OCCN2CCC(c3c[nH]c4ccc(F)cc34)CC2)c(-c2ccc(Cl)cc2)c1`, the inhibition in data set [1] amounted to 95%; in data set [2], 80.3%; in data set [3], 27.3%.
Take `Cc1ccc(Sc2ccccc2N2CCNCC2)c(C)c1` [VORTIOXETINE]: the microsomal CLint at 1 µM in [4] was 6.5 µL/min/mg. The inhibition in data set [2] came to 92.5%; in data set [3], 101%. Besides, the values for the Activity in the data set with Mus musculus [5] and in the data set on Mus musculus [6] were 52% and 48%, respectively.
As to `Fc1ccc(OCCN2CCC(c3c[nH]c4ccc(F)cc34)CC2)c(-c2ccccc2)c1`, the Activity with Mus musculus [7] amounted to 22%; with Mus musculus [8] it was 17%; with Mus musculus [9] it was 10%; with Mus musculus [11] it was 8%; with Mus musculus [5], 22%; in the data set on Mus musculus [6], 24%. The results for the microsomal CLint at 1 µM in [4] and in data set [15] were 22.5 µL/min/mg and 40.2 µL/min/mg, respectively. Also, the Ki was determined as 0.012 µM in data set [10] and 0.025 µM in data set [13]. Further, the IC50 in [12] came out at 0.177 µM. Besides, the inhibition in [1] was 94.2%; in [2], 90.4%; in data set [3], 96.3%. Besides, the half-life at 1 µM in data set [14] is 61.5 min; in data set [16], 34.5 min.
`COc1ccc2c(c1)[C@]13CCCC[C@@H]1[C@H](C2)N(C)CC3` [DEXTROMETHORPHAN]: the microsomal CLint at 1 µM in [4] amounted to 31 µL/min/mg.
For the molecule `Fc1ccc(OCCN2CCC(CCc3c[nH]c4ccc(F)cc34)CC2)c(-c2ccccc2)c1`, the results for the inhibition in [1], in [2] and in [3] were 54.3%, 94.3% and 99.8%, respectively.
Consider `Fc1ccc2[nH]cc(C3CCN(CCOc4ccc(F)c(-c5ccccc5)c4)CC3)c2c1`, for which the inhibition in data set [1] is 96.9%; in data set [2] it was 54.2%; in data set [3] it was 66.6%.
Consider `N#Cc1ccc(-c2cc(F)ccc2OCCN2CCC(c3c[nH]c4ccc(F)cc34)CC2)cc1`, for which the values for the inhibition in [1], in [2] and in [3] were 97.5%, 95.8% and 63%, respectively.
Taken in the same sequence, the figures for `Fc1ccc(-c2cc(F)ccc2OCCN2CCC(c3c[nH]c4ccc(F)cc34)CC2)cc1` were 97.4%, 86.5% and 90.6%.
Taken in the same sequence, the figures for `Fc1ccc(OCCCN2CCC(c3c[nH]c4ccc(F)cc34)CC2)c(-c2ccccc2)c1` were 97.7%, 76.1% and 87%.
Regarding `COc1ccc(-c2cc(F)ccc2OCCN2CCC(c3c[nH]c4ccc(F)cc34)CC2)cc1`, the inhibition in [1] turned out to be 98.7%; in data set [2] it was 95.9%; in data set [3], 12.3%.
For the molecule `Fc1ccc(OCCCN2CCC(Cc3c[nH]c4ccc(F)cc34)CC2)c(-c2ccccc2)c1`, the inhibition in [1] came to 81.9%; in data set [2], 86.4%; in data set [3], 102%.
Consider `Cc1ccc(-c2cc(F)ccc2OCCN2CCC(c3c[nH]c4ccc(F)cc34)CC2)cc1`, for which the values for the inhibition in [1], in data set [2] and in [3] were 94.5%, 86.2% and 38.9%, respectively.
The corresponding values for `Fc1ccc(OCCN2CCC(c3c[nH]c4ccc(F)cc34)CC2)c(-c2ccccc2F)c1` are 97.8%, 88.7% and 97.1%.
Turning to `Fc1cccc(-c2cc(F)ccc2OCCN2CCC(c3c[nH]c4ccc(F)cc34)CC2)c1`, the Activity with Mus musculus [7] came out at 2%; with Mus musculus [8] it was 20%; with Mus musculus [9], 8%; in the data set on Mus musculus [11] it was 6%; in the data set on Mus musculus [5], 27%; in the data set with Mus musculus [6] it was 17%. The microsomal CLint at 1 µM in [4] was 22.6 µL/min/mg; in data set [15], 60.4 µL/min/mg. The inhibitory constant (Ki) turned out to be 0.017 µM in data set [10] and 0.035 µM in [13]. Besides, the IC50 in data set [12] turned out to be 0.085 µM. Further, the values for the inhibition in data set [1], in data set [2] and in data set [3] were 95.9%, 91% and 94.3%, respectively. In addition, the half-life at 1 µM stood at 61.4 min in data set [14] and 22.9 min in data set [16].
In the case of `Fc1ccc(OCCN2CCC(Cc3c[nH]c4ccc(F)cc34)CC2)c(-c2ccccc2)c1`, the inhibition came to 72.3% in [1], 97.2% in data set [2] and 101% in [3].
